Diaphorase inh – diaphorase inhibition or chemical oxidation counter-screen; diaphorase resazurin-to-resorufin fluorescence, NADH, 16 min; bacterial (C. kluyveri) enzyme, not human; inhibition, % at 20 µM; hit rate 0.69% among 190,000; AID 1217;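 active means primary screen inhibition at 20 µM above a set limit, cut at about 50% in these data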;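 further: plate controls were DMSO with full reaction for no effect and wells lacking NADH for full effect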
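Assay system – diaphorase enzyme from Clostridium kluyveri · Amount – diaphorase 0.14 U/mL (working solution) · Times – reaction incubation of 16 min at room temperature · Controls – No-NADH positive control and DMSO neutral control · Signal – resorufin fluorescence 544/590 nm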
Diaphorase act – counter-screen for diaphorase-based assays: diaphorase activators and chemical reducers; Diaphorase/resazurin coupled assay, resorufin fluorescence, 16 min; hits give high values; 1 = vehicle wells, 0 = NADH-free wells; activation factor at 20 µM; AID 1229; hit rate 0.005% among 190,000;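 active means diaphorase activity raised at least twofold by the compound at 20 µM; inactive means activation factor below 2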
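Material: purified diaphorase enzyme from Clostridium kluyveri; Also added: 0.114 mM NADH and 0.1 mM resazurin, final amounts; Doses: single compound dose of 20 µM, 1% DMSO final; Times: 16 min enzyme reaction, ambient temperature; Detection: resorufin fluorescence, excitation 544 nm, emission 590 nm; Measure: increased resorufin signal from activators or reducing compounds.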
G6PDH counter – inhibits Leuconostoc G6PDH, flagging false hits in G6PDH-based assays. Purified L. mesenteroides G6PDH, diaphorase/resazurin coupled fluorescence, 45 min. inhibition, % at 5 µM. hit rate 0.12% among 200,000
WT yeast gro inh – growth inhibition of WT yeast, mitochondrial fusion screen. mitochondrial fusion phenotypic screen, WT strain. AID 1362. hit rate 2.1% among 190,000. inhibition, % at 10 µM; in the data active means inhibition above about 58%; tested in S. cerevisiae
Lmaj promast – reduces viability of Leishmania major promastigotes; resazurin fluorescence viability; AID 1063; hit rate 9% among 200,000; inhibition, % at 10 µM;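 further: promastigotes grown with compound for 44 hours at 28 °C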
Numbers without * were called inactive; · = not tested or not shown. A selection: hits, their analogues and other compounds. The true share with any hit is near 11%. Unless noted, no stated cut-off is given here; in the data, active means inhibition above about 50%; inactive means the rest.

SMILES	Diaphorase inh	Diaphorase act	G6PDH counter	WT yeast gro inh	Lmaj promast
CC(C)CNC(=O)c1cccc(NC(=O)c2ccc(NC(=O)c3ccco3)cc2)c1	2.1	1	-3.6	-6.1	3.1
O=C(c1ccco1)N1CCCN(Cc2nc(-c3cccs3)no2)CC1	-1.9	1	15.3	4.0	86.2*
CCc1cc2c(COC(=O)c3c(C)noc3C)cc(=O)oc2cc1O	18.8	0.8	-2.0	-6.2	85.5*
CCCn1ncc([C@@H]2C[C@H]3CN(Cc4cccc(Cl)c4)C(=O)[C@]34CCCN24)c1C	59.5*	0.4	2.6	2.0	-5.4
O=C(Cc1c(C(=O)O)[nH]c2ccccc12)NC1CCN(Cc2ccccc2)CC1	·	·	·	4.3	·
Cc1cc(Nc2c(C)n(C)n(-c3ccccc3)c2=O)c2ccccc2n1	2.1	1	8.5	-23.8	-3.3
COc1ccc(-c2nc(NC(=O)C3CCN(c4nc5ccccc5o4)CC3)sc2C)cc1	37.9	0.6	-3.1	22.1	78.9*
CCCCCc1ccc(OCCCC[n+]2ccc(C)cc2)c(CCCCC)c1	-47.1	1.5	8.2	97.9*	100.3*
COc1ccc(Cn2nnnc2C(c2ccc(N(C)C)cc2)N2CCC(C(N)=O)CC2)cc1 (centres undefined)	-0.1	1	9.4	-6.3	1.0
CCOc1cc(CNCc2cccnc2)ccc1OCC(=O)NC(C)(C)C	-5.6	1.1	3.7	-14.5	83.1*
CCN1C(=O)C(O)(CC(=O)/C=C/C=C/c2ccccc2)c2ccccc21 (centres undefined)	17.2	0.8	2.4	3.1	74.9*
CCc1cccc(CC)c1-n1c(SCC(=O)N2CCc3ccccc3C2)nnc1-c1cccnc1	23.6	0.8	10.0	-0.2	98.8*
N#Cc1c(NC(=O)c2cnccn2)sc2c1CCCC2	15.1	0.8	-4.1	4.8	24.0
S=C(NCCc1ccccc1)Nc1ccc(Br)cc1	25.5	0.7	6.2	43.6	15.4
Cc1ccccc1C(=O)OCc1cnc(Cl)s1	5.7	0.9	-0.1	-0.4	2.3
c1cnc2ccc(C(c3nnnn3C3CCCCC3)N3CCN(C4CCCCC4)CC3)cc2c1 (centres undefined)	·	·	·	·	98.8*
COc1cc(C(=O)Oc2c(CN3CCOCC3)cc(Cl)c3cccnc23)cc(OC)c1OC	58.1*	0.4	37.7	-0.3	100.5*
Cc1[nH]c2ccc(CNS(=O)(=O)c3ccc(S(=O)(=O)N4CCOCC4)cc3)cc2c1C	28.4	0.7	-0.4	-2.2	8.7
CCOC(=O)c1ccc2c(c1)n(CC)c(/C=C/N(C)c1ccccc1)[n+]2CC	8.1	0.9	-20.2	57.6	100.2*
Cc1cc(C)n(-c2ccc(C(=O)Nc3ccc(S(=O)(=O)N(C)C)cc3)cc2)n1	26.2	0.7	-5.3	7.7	10.4
O=[N+]([O-])c1cc(CN2CCCC2)c2cccnc2c1O	25.0	0.8	37.5	-8.6	11.4
Cc1ccc(S(=O)(=O)N(C)c2c(C)ccc(S(=O)(=O)NC(C)(C)C)c2C)cc1	16.1	0.8	5.8	12.9	98.9*
COc1cccc(C2=NNC(=NCc3ccccc3)SC2)c1	7.6	0.9	5.9	6.1	31.8
O=C(CCc1ccccc1)Nc1cc(Cl)ccc1O	12.5	0.9	-2.8	20.4	78.5*
CCOC(=O)c1c(-c2ccccc2Cl)csc1NC(=O)c1cc(S(=O)(=O)N2CCOCC2)ccc1C	23.4	0.8	2.1	5.2	82.6*
SMILES	Diaphorase inh	Diaphorase act	G6PDH counter	WT yeast gro inh	Lmaj promast
COc1ccc(-n2c(NCCN(C)C)nc3sc4c(c3c2=O)CCCCC4)cc1	6.3	0.9	3.4	-10.6	58.3*
Cc1ccc(CCNC(=O)CNC(=O)c2cccs2)cc1	3.5	1	4.8	12.3	9.2
O=C(CCC(=O)c1ccccc1)NCCc1c[nH]c2ccccc12	4.5	1	-7.3	3.7	-3.1
O=C(OCCN1C(=O)c2cccc3c(N4CCOCC4)ccc(c23)C1=O)c1ccccc1Cl	20.6	0.8	-2.5	39.0	86.2*
CCOC(=O)c1cc(-c2cccc(C(F)(F)F)c2)nc2nc(SC)[nH]c(=O)c12	7.4	0.9	10.4	-5.5	8.5
COc1ccccc1OCC(=O)Nc1ccc(-c2nnc(-c3ccco3)o2)cc1	·	·	10.6	-7.8	-4.3
O=C(NCCN1CCOCC1)c1ccc2c(c1)N(Cc1ccccc1F)C(=O)CS2	15.0	0.8	4.2	3.9	2.4
COc1cc(NC(=S)Nc2ccccn2)cc(OC)c1	12.3	0.9	7.4	16.2	5.0
CC1CC(C)CN(C(=O)/C(=C\c2ccccc2)c2ccccc2)C1 (centres undefined)	6.6	0.9	12.5	9.7	95.9*
O=C(NCCN1CCOCC1)c1ccc2c(c1)N(Cc1cccc(F)c1)C(=O)c1ccccc1S2	14.6	0.9	0.3	0.4	100.0*
CCCn1c(CC)nc([N+](=O)[O-])c1S(=O)(=O)c1ccccc1	17.0	0.8	1.8	-1.0	99.7*
O=c1cccccc1NCc1ccccc1	33.3	0.7	13.4	25.2	-6.2
COc1ccc(OCCOCCOc2ccc(C)cc2[N+](=O)[O-])cc1	19.3	0.8	4.3	26.2	1.7
CCOC(=O)CSc1nnc(CSc2nc3sc4c(c3c(=O)[nH]2)CCCC4)n1-c1ccccc1	25.0	0.8	7.9	7.2	-11.9
O=C(CSCc1ccccc1)Nc1ccc(F)c(F)c1	13.1	0.9	18.8	-11.1	-7.4
Oc1ccc(-c2cn3c(n2)SCC3)cc1	4.0	1	0.4	15.6	-0.3
O=C(Nc1cccc(Cl)c1)N1CCN2C(=O)c3ccccc3C12c1ccccc1 (centres undefined)	23.7	0.8	-3.4	29.1	97.9*
COc1cc(/C=N/N=C(/C(=O)c2ccccc2)c2ccccc2)cc(OC)c1O	30.9	0.7	18.3	72.2*	-5.8
Cn1c(SCC(=O)N2CCc3ccccc3C2)nnc1-c1cccs1	7.9	0.9	-11.4	0.2	78.4*
CCOc1ccc(N2CC(C(=O)NC(C)C)CC2=O)cc1 (centres undefined)	1.1	1	6.4	59.8*	-7.3
O=C(CNC(=O)c1ccccc1)OCC(=O)N1c2ccccc2Sc2ccccc21	13.5	0.9	-2.3	10.4	-3.5
CCn1cc(C(=O)NCc2cccnc2)c(=O)c2cc(F)c(N3CCN(C(=O)c4ccco4)CC3)cc21	11.8	0.9	9.2	6.3	31.0
O=c1c(-c2nnc(SCc3ccc(Cl)c(Cl)c3)o2)cccn1Cc1ccccc1	5.0	0.9	11.3	3.3	7.2
COc1ccccc1N(C)S(=O)(=O)c1ccc(C(=O)OCC(=O)Nc2ccccc2F)cc1	-1.0	1	7.8	-5.7	11.4
CN1C=CC=C/C1=C1\SC(=S)N(c2ccccc2)C1=O	4.6	1	3.6	66.0*	3.2
Nn1c(SCC(=O)Nc2ccc3c(c2)OCO3)nnc1-c1ccncc1	5.3	0.9	-1.7	88.1*	-2.6
BrC(=C\c1ccccc1)/C=N/n1cnnc1	-0.1	1	13.6	16.3	100.4*
CNS(=O)(=O)c1ccc(NCC2COc3ccccc3O2)c([N+](=O)[O-])c1 (centres undefined)	9.1	0.9	6.2	-4.3	3.6
Cc1nc([N+](=O)[O-])c(NCCO)n1Cc1ccccc1	6.5	0.9	-2.6	-1.5	-0.1

Bioassay records as filed in PubChem.
